Series [1] can be described thus: Cytotoxicity against human leukemia stem/progenitor cells assessed as viable CD34+ cells at 10 uM after 18 hrs by annexin-V labeling-based flow cytometry. The series is classed as functional, CD34+ cell.
The nature of series [2]: Cytotoxicity against human leukemia cells assessed as cell viability at 10 uM after 18 hrs by annexin-V labeling-based flow cytometry.
Series [3] in a line: Cytotoxicity against human leukemia stem/progenitor cells assessed as viable CD34+CD38- cells at 10 uM after 18 hrs by annexin-V labeling-based flow cytometry relative to control. The series is classed as functional. (A flow cytometer gives signals particle by particle.)
Series [4] is described as follows: Cytotoxicity against human leukemia stem/progenitor cells assessed as viable CD34+ cells at 10 uM after 18 hrs by annexin-V labeling-based flow cytometry relative to control. The class given is functional, CD34+ cell.
A further series has as its system HL-60. Nature of the series: Cytotoxicity against human HL60 cells after 18 hrs by annexin-V labeling-based flow cytometry. The class given is functional, cell-based. The note with it: HL-60, 18 h.
Series [5] is described as follows: Cytotoxicity against human HL60/A cells after 18 hrs by annexin-V labeling-based flow cytometry. The class given is functional, cell-based.
Series [6] can be described thus: Drug degradation at pH 7.4 assessed as release of PTL after 3 hrs. The class given is physicochemical. The note with it: buffer, pH 7.4, 3 h.
Series [7] can be described thus: Cytotoxicity against human leukemia stem/progenitor cells assessed as viable CD34+ cells at 5 uM after 18 hrs by annexin-V labeling-based flow cytometry. The class given is functional, CD34+ cell. In outline: (§1)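 Primary leukemia cells from AML patient blood were treated for 18 h in serum-free IMDM, then stained with CD34-APC and CD38-PECy7 for 30 min. After washing in cold PBS, cells were labelled with Annexin-V–FITC/PI for 15 min at room temperature and read by flow cytometry. Viability of total and CD34⁺ cells was normalized to untreated controls (mean, SD).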

Series [8] is described as follows: Cytotoxicity against human leukemia stem/progenitor cells assessed as cell viability at 5 uM after 18 hrs by annexin-V labeling-based flow cytometry. The note with it: in the assay text read “leukemia cells” for “leukemia stem/progenitor cells”, read-out: Activity. The class given is functional. The gist of the method:
as §1

Series [9] is described as follows: Induction of apoptosis in CD34+ leukemia stem/progenitor cells assessed as viable cells at 10 uM using annexin V/propidium iodide by flow cytometry. The class given is functional. The note with it: Homo sapiens; read-out: Activity. In outline:
(§2)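 Primary AML patient cells were exposed to 10 μM compound for 18 h in IMDM, then stained with CD34-APC/CD38-PECy7. Annexin-V–FITC/PI was added and incubated for 15 min at room temperature before flow cytometry. Quadrants were defined as Q1 necrotic, Q2 late apoptotic, Q3 early apoptotic and Q4 viable.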

A short description of series [10]: Reduction in colony forming units of leukemia stem/progenitor cells at 5 uM after 15 to 20 days. The series is classed as functional, Homo sapiens. The gist of the method: (§3)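 Mononuclear cells from AML patient […] were exposed to drug for 18 h in serum-free IMDM, then plated in triplicate in M3434 methylcellulose. Total colonies (CFC-Mix, CFC-GM, CFC-G, CFC-M, BFU-E) were scored by morphology after 15−20 days.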

Series [11] can be described thus: Cytotoxicity against human CD34+ hematopioetic stem cells at 5 uM by immunostaining method. The class given is cell-based. In outline:
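Mononuclear cells were Ficoll-isolated from umbilical cord blood of a normal donor, cryopreserved, then rested in serum-free IMDM for 1 h. Cells were treated for 18 h in IMDM, stained with CD34-APC for 30 min, and labelled with Annexin-V–FITC/PI for 15 min at room temperature. Read by flow cytometry, normalized to vehicle, done in triplicate.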

The next series concerns Homo sapiens. Nature of the series: Antitumor activity against human leukemia stem/progenitor cells xenografted in NOD/SCID mouse assessed as reduction of CD45+CD33+ cells in spleen compound pretreated for 18 hrs before grafting process measured after 8 weeks. The class given is functional, tissue-based. In outline:
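Fresh primary AML patient cells were exposed for 18 h to saline or compound. Equal numbers of surviving cells were then injected iv into NOD/SCID mice. After 8 weeks the mice were sacrificed, and the spleen CD33⁺CD45⁺ human cells were quantified by flow cytometry, with each animal analysed individually.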
(In general: In xenograft studies the graft and the host belong to different species.)

A short description of series [12]: Induction of apoptosis in CD34+ leukemia stem/progenitor cells assessed as early apoptotic cells at 10 uM using annexin V/propidium iodide by flow cytometry. The class given is functional, Homo sapiens. In outline: as §2
Series [13] can be described thus: Induction of apoptosis in CD34+ leukemia stem/progenitor cells assessed as necrotic cells at 10 uM using annexin V/propidium iodide by flow cytometry. The class given is functional, Homo sapiens. The gist of the method: as §2
Series [14] is described as follows: Reduction in colony forming units of leukemia stem/progenitor cells at 10 uM after 15 to 20 days. The series is classed as functional, Homo sapiens. In outline: as §3
The nature of series [15]: Induction of apoptosis in CD34+ leukemia stem/progenitor cells assessed as late apoptotic cells at 10 uM using annexin V/propidium iodide by flow cytometry. The class given is functional, Homo sapiens. The gist of the method: as §2

Experimental findings from ChEMBL document CHEMBL2202986, “Guaianolide sesquiterpene lactones, a source to discover agents that selectively inhibit acute myelogenous leukemia stem and progenitor cells” (J Med Chem, 2012) are described below.

The source made the active and inactive calls. A value given as a limit tells only on which side of the number the result lay.

`C=C1C(=O)O[C@@H]2[C@H]3C(C)=CC[C@@]34O[C@@]4(C)CC[C@@H]12` [ARGLABIN]: in series [1], the Activity is recorded as 10.7%. Besides, the viability at 10 µM in series [2] is 20%. For the same compound, the “fold change (FC)” value in series [3] worked out at 1.9; in series [4], 1.8.
As for `C[C@@H]1CC[C@H]2[C@@H](C)C(=O)O[C@@H]3O[C@@]4(C)CC[C@@H]1[C@]32OO4` [ARTEMISININ], the IC50 (in the series with HL-60; in series [5]) was more than 50 µM in each case.
Turning to `C/C1=C\CC[C@@]2(C)O[C@@H]2[C@H]2OC(=O)[C@@H](Cn3cc(-c4cccc(N)c4)nn3)[C@@H]2CC1`, the IC50 (usually the midpoint of a concentration-inhibition curve) was more than 50 µM in the series on HL-60 and more than 100 µM in series [5]. In addition, in [6], the Drug degradation result is listed as “Not Active”.
In the case of `C/C1=C\CC[C@@]2(C)O[C@@H]2[C@H]2OC(=O)[C@@H](CN=[N+]=[N-])[C@@H]2CC1`, the Activity was determined as 28.4% in [7] and 17.5% in [1]. Also, the IC50 in the series on HL-60 was found to be 4.3 µM; in series [5], 5.9 µM. Further, the viability at 10 µM in series [2] was 22.8%. In [8], the viability at 5 µM came to 31.5%. For the same compound, in series [6], the Drug degradation entry is listed as “Active”.
With `C=C1CC(=O)OC1=O` [ITACONIC ANHYDRIDE], the IC50 (in the series with HL-60; in [5]) was more than 50 µM each time.
Consider `C=C1C(=O)O[C@@H]2[C@@H]3[C@@H](CC[C@@]3(C)O)C(=C)CC[C@@H]12`, for which the Activity is recorded as 53.7% in series [7] and 22.6% in [1]. Besides, the IC50 in the series with HL-60 was determined as 9.4 µM; in series [5], 9.9 µM. For the same compound, the viability at 10 µM in series [2] is 30.6%. The viability at 5 µM in [8] stood at 61.6%.
Take `C=C1CC[C@H]2C(=C)CC[C@H]3C(=C)C(=O)O[C@@H]3[C@@H]12` [DEHYDROCOSTUSLACTONE]: the results for the Activity in series [7] and in series [1] were 2.9% and 3.8%, respectively. The IC50 in the series with HL-60 came out at 5.3 µM; in [5], 3.7 µM. Besides, the viability at 10 µM in series [2] is 6.4%. Besides, the viability at 5 µM in series [8] worked out at 6.1%.
For `C=C1C(=O)O[C@@H]2/C=C(\C)CC/C=C(\C)CC[C@@H]12` [COSTUNOLIDE], the figures for the Activity in series [7] and in [1] were 18.8% and 7.5%, respectively. For the same compound, the results for the IC50 (in the series with HL-60; in series [5]) were 7.7 µM and 5.8 µM, respectively. In addition, in series [2], the viability at 10 µM was determined as 13.4%. Also, the viability at 5 µM in series [8] came to 25.8%.
With `C/C1=C\CC[C@@]2(C)O[C@@H]2[C@H]2OC(=O)[C@@H](Cn3cc(CCCCO)nn3)[C@@H]2CC1`, the IC50 was more than 50 µM with HL-60 and more than 100 µM in series [5]. Moreover, in [6], the Drug degradation result was “Not Active”.
Regarding `C=C1C(=O)O[C@H]2[C@H]1CCC(C)=C1CC[C@@](C)(OC)[C@@H]12`, the Activity stood at 25.5% in [7] and 2.1% in series [1]. For the same compound, the IC50 came to 9.9 µM in the series with HL-60 and 10.2 µM in series [5]. Moreover, the viability at 10 µM in series [2] worked out at 10.8%. Besides, in [8], the viability at 5 µM amounted to 34.1%.
For the compound `C=C1C(=O)O[C@@H]2C3O[C@]3(C)CC/C=C(\C)CC[C@@H]12` (some centres undefined), the viability at 10 µM in series [9] amounted to 1.73%; in [2], 8.3%. Moreover, the CFU in [10] amounted to 2; in series [14], 0. Further, the Activity was 13.2% in [7]; “Non-toxic” in series [11]; 4.7% in series [1]; 60.3% in series [12]; 0.046% in series [13]; 27.8% in series [15]. Besides, the 50% inhibitory concentration (IC50) amounted to 3.7 µM in the series on HL-60 and 4.1 µM in series [5]. For the same compound, the result with Homo sapiens was Active. For the same compound, the viability at 5 µM in series [8] was 18%. Moreover, the “fold change (FC)” value is listed as 2.6 in series [3] and 3.8 in series [4].
For the compound `C=C1C(=O)O[C@@H]2[C@@H]3[C@@H](CC[C@@]3(C)O)[C@](C)(OC)CC[C@@H]12`, the Activity in series [7] is recorded as 95.8%; in series [1], 76.3%. For the same compound, the half-inhibitory concentration (IC50) in the series with HL-60 came to 9.4 µM; in series [5] it was 11.2 µM. For the same compound, the viability at 10 µM in series [2] worked out at 75.2%. Also, the viability at 5 µM in series [8] is 96.5%.
Regarding `C=C1C(=O)O[C@@H]2C=C(CCC(C)=O)[C@@H](C)CC[C@@H]12`, the Activity is given as 81.5% in series [7] and 70.9% in series [1]. Also, the IC50 (in the series with HL-60; in [5]) was more than 50 µM throughout. Further, in series [2], the viability at 10 µM is 72%. Also, the viability at 5 µM in series [8] amounted to 83.2%.
As for `C/C1=C\CC[C@@]2(C)O[C@@H]2[C@H]2OC(=O)[C@@H](Cn3cc(CO)nn3)[C@@H]2CC1`, the IC50 in the series on HL-60 is more than 50 µM; in series [5], more than 100 µM. Besides, in series [6], the Drug degradation entry is “Not Active”.
The like results for `C/C1=C\CC[C@@]2(C)O[C@@H]2[C@H]2OC(=O)[C@@H](Cn3cc(-c4ccccc4)nn3)[C@@H]2CC1` were, in that order, more than 50 µM, more than 100 µM and “Not Active”.
As to `C=C1CCOC1=O` [TULIPALINE A], the IC50 in the series with HL-60 was found to be 35 µM; in [5], 28.8 µM.
In the case of `CC1=C2CC[C@@](C)(O)[C@@H]2[C@H]2OC(=O)[C@@H](C)[C@@H]2CC1`, the Activity worked out at 83.1% in [7] and 74.4% in series [1]. Also, the IC50 (with HL-60; in series [5]) was more than 50 µM in each case. Also, the viability at 10 µM in series [2] turned out to be 70.8%. Moreover, the viability at 5 µM in [8] turned out to be 85%.
As for `CC1=C2CC[C@@](C)(O)[C@@H]2[C@H]2OC(=O)[C@@H](CN=[N+]=[N-])[C@@H]2CC1`, the Activity is 26.3% in series [7] and 11.2% in series [1]. The IC50 in the series with HL-60 is 6.2 µM; in series [5] it was 6.7 µM. The viability at 10 µM in [2] came out at 53.1%. Moreover, in [8], the viability at 5 µM was found to be 64.3%.
`C=C1C(=O)O[C@@H]2[C@@H]3[C@@H](CC[C@@]3(C)O)[C@](C)(O)CC[C@@H]12`: the values for the Activity in [7] and in series [1] were 84.9% and 84.8%, respectively. The IC50 in the series with HL-60 turned out to be 21.9 µM; in [5], 17.9 µM. In addition, in series [2], the viability at 10 µM is 89.9%. Besides, the viability at 5 µM in series [8] is 88.5%.
On to `CCCCC/C=C/C=C/C(=O)N1CCCC1` [SARMENTINE], for which the IC50 (in the series with HL-60; in series [5]) was more than 50 µM in each case.
Regarding `C=C1CC[C@H]2C(=C)C(=O)O[C@@H]2[C@]2(O)[C@@H]1CC[C@@H]2C`, the Activity in series [7] came out at 67.9%; in series [1] it was 44.5%. In addition, the IC50 turned out to be 4.5 µM with HL-60 and 6.4 µM in [5]. For the same compound, the viability at 10 µM in series [2] worked out at 49.7%. For the same compound, in [8], the viability at 5 µM came out at 70.7%.
In the case of `C=C1CC[C@@H]2[C@](C)(CO)[C@H](O)CC[C@@]2(C)[C@@H]1C/C=C1/C(=O)OC[C@H]1O` [ANDROGRAPHOLIDE], the IC50 is 27 µM in the series with HL-60 and 23.3 µM in [5].
